Source: ChEMBL document CHEMBL2375313, “Synthesis, in vitro antitumor evaluation and DNA-binding study of novel tetrahydroquinolines and some derived tricyclic and tetracyclic ring systems” (Eur J Med Chem, 2013)

Key:
Format in all cases: functional
[1] = system: SF-295; assay: Cytotoxicity against human SF295 cells assessed as growth inhibition at 10 uM after 48 hrs by sulphorhodamine B assay; details: SF-295, 48 h, read-out: GI
Procedure, shortened: (§1)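 NCI-60 one-dose screen per the NCI Drug Evaluation Branch protocol. Cells given a single 10 µM concentration with 48 h continuous exposure. Growth estimated by sulphorhodamine B protein assay. Result expressed as percentage growth inhibition relative to untreated growth.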

[2] = system: OVCAR-4; assay: Cytotoxicity against human OVCAR4 cells assessed as growth inhibition at 10 uM after 48 hrs by sulphorhodamine B assay; details: OVCAR-4, 48 h, read-out: GI; procedure, shortened: as §1
[3] = system: NCI-H23; assay: Cytotoxicity against human NCI-H23 cells assessed as growth inhibition at 10 uM after 48 hrs by sulphorhodamine B assay; details: NCI-H23, 48 h, read-out: GI; procedure, shortened: as §1
[4] = system: IGROV-1; assay: Cytotoxicity against human IGROV1 cells assessed as growth inhibition at 10 uM after 48 hrs by sulphorhodamine B assay; details: IGROV-1, 48 h, read-out: GI; procedure, shortened: as §1
[5] = system: NCI-H522; assay: Cytotoxicity against human NCI-H522 cells assessed as growth inhibition at 10 uM after 48 hrs by sulphorhodamine B assay; details: NCI-H522, 48 h, read-out: GI; procedure, shortened: as §1
[6] = system: SR; assay: Cytotoxicity against human SR cells assessed as growth inhibition at 10 uM after 48 hrs by sulphorhodamine B assay; details: read-out: GI; procedure, shortened: as §1
[7] = system: HCT-116; assay: Cytotoxicity against human HCT116 cells assessed as growth inhibition at 10 uM after 48 hrs by sulphorhodamine B assay; details: HCT-116, 48 h, read-out: GI; procedure, shortened: as §1
[8] = system: K562; assay: Cytotoxicity against human K562 cells assessed as growth inhibition at 10 uM after 48 hrs by sulphorhodamine B assay; details: K562, 48 h, read-out: GI; procedure, shortened: as §1
[9] = system: SNB-75; assay: Cytotoxicity against human SNB75 cells assessed as growth inhibition at 10 uM after 48 hrs by sulphorhodamine B assay; details: SNB-75, 48 h, read-out: GI; procedure, shortened: as §1
[10] = system: UACC-62; assay: Cytotoxicity against human UACC62 cells assessed as growth inhibition at 10 uM after 48 hrs by sulphorhodamine B assay; details: UACC-62, 48 h, read-out: GI; procedure, shortened: as §1
[11] = system: SK-MEL-2; assay: Cytotoxicity against human SK-MEL-2 cells assessed as growth inhibition at 10 uM after 48 hrs by sulphorhodamine B assay; details: SK-MEL-2, 48 h, read-out: GI; procedure, shortened: as §1
[12] = system: LOX IMVI; assay: Cytotoxicity against human LOXIMVI cells assessed as growth inhibition at 10 uM after 48 hrs by sulphorhodamine B assay; details: read-out: GI; procedure, shortened: as §1
[13] = system: CAKI-1; assay: Cytotoxicity against human Caki1 cells assessed as growth inhibition at 10 uM after 48 hrs by sulphorhodamine B assay; details: CAKI-1, 48 h, read-out: GI; procedure, shortened: as §1
[14] = system: M14; assay: Cytotoxicity against human M14 cells assessed as growth inhibition at 10 uM after 48 hrs by sulphorhodamine B assay; details: M14, 48 h, read-out: GI; procedure, shortened: as §1
[15] = system: Hs-578T; assay: Cytotoxicity against human Hs578T cells assessed as growth inhibition at 10 uM after 48 hrs by sulphorhodamine B assay; details: read-out: GI; procedure, shortened: as §1
[16] = system: HCT-15; assay: Cytotoxicity against human HCT15 cells assessed as growth inhibition at 10 uM after 48 hrs by sulphorhodamine B assay; details: HCT-15, 48 h, read-out: GI; procedure, shortened: as §1
[17] = system: HT-29; assay: Cytotoxicity against human HT-29 cells assessed as growth inhibition at 10 uM after 48 hrs by sulphorhodamine B assay; details: HT-29, 48 h, read-out: GI; procedure, shortened: as §1
[18] = system: SK-OV-3; assay: Cytotoxicity against human SKOV3 cells assessed as growth inhibition at 10 uM after 48 hrs by sulphorhodamine B assay; details: SK-OV-3, 48 h, read-out: GI; procedure, shortened: as §1
[19] = system: MOLT-4; assay: Cytotoxicity against human MOLT4 cells assessed as growth inhibition at 10 uM after 48 hrs by sulphorhodamine B assay; details: MOLT-4, 48 h, read-out: GI; procedure, shortened: as §1
[20] = system: PC-3; assay: Cytotoxicity against human PC3 cells assessed as growth inhibition at 10 uM after 48 hrs by sulphorhodamine B assay; details: PC-3, 48 h, read-out: GI; procedure, shortened: as §1
[21] = system: T47D; assay: Cytotoxicity against human T47D cells assessed as growth inhibition at 10 uM after 48 hrs by sulphorhodamine B assay; details: read-out: GI; procedure, shortened: as §1
[22] = system: RPMI-8226; assay: Cytotoxicity against human RPMI8226 cells assessed as growth inhibition at 10 uM after 48 hrs by sulphorhodamine B assay; details: RPMI-8226, 48 h, read-out: GI; procedure, shortened: as §1
[23] = system: DU-145; assay: Cytotoxicity against human DU145 cells assessed as growth inhibition at 10 uM after 48 hrs by sulphorhodamine B assay; details: DU-145, 48 h, read-out: GI; procedure, shortened: as §1
[24] = system: MDA-MB-468; assay: Cytotoxicity against human MDA-MB-468 cells assessed as growth inhibition at 10 uM after 48 hrs by sulphorhodamine B assay; details: MDA-MB-468, 48 h, read-out: GI; procedure, shortened: as §1
[25] = system: NCI/ADR-RES; assay: Cytotoxicity against human NCI/ADR-RES cells assessed as growth inhibition at 10 uM after 48 hrs by sulphorhodamine B assay; details: read-out: GI; procedure, shortened: as §1
[26] = system: UO-31; assay: Cytotoxicity against human UO31 cells assessed as growth inhibition at 10 uM after 48 hrs by sulphorhodamine B assay; details: UO-31, 48 h, read-out: GI; procedure, shortened: as §1
[27] = system: A549; assay: Cytotoxicity against human A549 cells assessed as growth inhibition at 10 uM after 48 hrs by sulphorhodamine B assay; details: A549, 48 h, read-out: GI; procedure, shortened: as §1
[28] = system: MCF7; assay: Cytotoxicity against human MCF7 cells assessed as growth inhibition at 10 uM after 48 hrs by sulphorhodamine B assay; details: MCF7, 48 h, read-out: GI; procedure, shortened: as §1
[29] = Cytotoxicity against human EKVX cells assessed as growth inhibition at 10 uM after 48 hrs by sulphorhodamine B assay; details: read-out: GI; procedure, shortened: as §1
[30] = system: HOP-92; assay: Cytotoxicity against human HOP92 cells assessed as growth inhibition at 10 uM after 48 hrs by sulphorhodamine B assay; details: HOP-92, 48 h, read-out: GI; procedure, shortened: as §1
[31] = system: RXF 393; assay: Cytotoxicity against human RXF393 cells assessed as growth inhibition at 10 uM after 48 hrs by sulphorhodamine B assay; details: RXF 393, 48 h, read-out: GI; procedure, shortened: as §1
[32] = system: HL-60(TB); assay: Cytotoxicity against human HL-60(TB) cells assessed as growth inhibition at 10 uM after 48 hrs by sulphorhodamine B assay; details: HL-60, 48 h, read-out: GI
Procedure, shortened: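 NCI-60 one-dose primary screen run to the Drug Evaluation Branch protocol. Cells are exposed to a single 10 µM concentration for 48 h continuously, and growth is read by SRB protein assay. Data are reported as percent growth of treated cells, expressed as % growth inhibition.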

[33] = system: CCRF-CEM; assay: Cytotoxicity against human CCRF-CEM cells assessed as growth inhibition at 10 uM after 48 hrs by sulphorhodamine B assay; details: read-out: GI; procedure, shortened: as §1
[34] = system: ACHN; assay: Cytotoxicity against human ACHN cells assessed as growth inhibition at 10 uM after 48 hrs by sulphorhodamine B assay; details: read-out: GI; procedure, shortened: as §1
[35] = system: SK-MEL-5; assay: Cytotoxicity against human SK-MEL-5 cells assessed as growth inhibition at 10 uM after 48 hrs by sulphorhodamine B assay; details: SK-MEL-5, 48 h, read-out: GI; procedure, shortened: as §1
[36] = system: U-251; assay: Cytotoxicity against human U251 cells assessed as growth inhibition at 10 uM after 48 hrs by sulphorhodamine B assay; details: U-251, 48 h, read-out: GI; procedure, shortened: as §1
[37] = system: SF-268; assay: Cytotoxicity against human SF268 cells assessed as growth inhibition at 10 uM after 48 hrs by sulphorhodamine B assay; details: SF-268, 48 h, read-out: GI; procedure, shortened: as §1
[38] = system: A498; assay: Cytotoxicity against human A498 cells assessed as growth inhibition at 10 uM after 48 hrs by sulphorhodamine B assay; details: A498, 48 h, read-out: GI; procedure, shortened: as §1
[39] = system: SNB-19; assay: Cytotoxicity against human SNB19 cells assessed as growth inhibition at 10 uM after 48 hrs by sulphorhodamine B assay; details: SNB-19, 48 h, read-out: GI; procedure, shortened: as §1
[40] = system: MDA-MB-435; assay: Cytotoxicity against human MDA-MB-435 cells assessed as growth inhibition at 10 uM after 48 hrs by sulphorhodamine B assay; details: MDA-MB-435, 48 h, read-out: GI; procedure, shortened: as §1
[41] = system: OVCAR-5; assay: Cytotoxicity against human OVCAR5 cells assessed as growth inhibition at 10 uM after 48 hrs by sulphorhodamine B assay; details: OVCAR-5, 48 h, read-out: GI; procedure, shortened: as §1

Measured: inhibition of growth at 10 µM

COc1ccc(-c2c3c(nc4ncn5ncnc5c24)C(C)CCC3)cc1 (stereo unspecified)
13%: [20]
15%: [12]
10.6%: [4]
31%: [22]
18.3%: [10]
17.8%: [6]
19%: [19]
13.5%: [38]
< 10%: all other assays above
